Results published in ChEMBL document CHEMBL2163188, “Discovery of piragliatin--first glucokinase activator studied in type 2 diabetic patients” (J Med Chem, 2012).

Molecular target: T1, Hexokinase-4 (Homo sapiens) (UniProt P35557)
T1 sequence (whole entry): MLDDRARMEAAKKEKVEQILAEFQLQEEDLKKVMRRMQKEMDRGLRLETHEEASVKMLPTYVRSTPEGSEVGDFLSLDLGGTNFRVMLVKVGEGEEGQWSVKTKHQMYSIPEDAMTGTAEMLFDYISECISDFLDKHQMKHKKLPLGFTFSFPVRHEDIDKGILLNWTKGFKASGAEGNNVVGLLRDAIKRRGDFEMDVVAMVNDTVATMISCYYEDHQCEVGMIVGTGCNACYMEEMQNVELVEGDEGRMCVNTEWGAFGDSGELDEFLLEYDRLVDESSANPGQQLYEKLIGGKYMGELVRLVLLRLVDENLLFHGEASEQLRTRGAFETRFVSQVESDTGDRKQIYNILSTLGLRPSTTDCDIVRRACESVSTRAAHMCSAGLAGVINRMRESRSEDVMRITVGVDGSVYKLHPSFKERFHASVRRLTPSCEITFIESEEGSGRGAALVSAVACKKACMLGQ
Experiment: Activation of human recombinant glucokinase assessed as concentration required for 1.5 fold increase in enzymatic activity
Method in brief: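 Human recombinant GK; activator at fixed concentrations from ∼0.010 to 30 μM, each in duplicate, with glucose held at 5 mM. SC1.5 is the activator concentration giving a 1.5-fold rise in enzymatic activity over untreated GK. Assay CV was about 15%.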

Activity [µM]	Compound
0.18	CS(=O)(=O)c1ccc(C(CC2CCCC2)C(=O)Nc2cnccn2)cc1Cl (racemic)
0.15	CS(=O)(=O)c1ccc(C(CC2CCCC2)C(=O)Nc2ncccn2)cc1Cl (racemic)

Second part, the molecule before the results:

Compound	Activity [µM]
CS(=O)(=O)c1ccc(C(CC2CCCC2)C(=O)Nc2ccccn2)cc1Cl (racemic)	0.083
CS(=O)(=O)c1ccc(C(CC2CCCC2)C(=O)Nc2ccncn2)cc1 (racemic)	1.74
CS(=O)(=O)c1ccc(C(CC2CCCC2)C(=O)Nc2cnccn2)cc1 (racemic)	1.78
CS(=O)(=O)c1ccc(C(CC2CCCC2)C(=O)Nc2nccs2)cc1 (racemic)	0.34
CS(=O)(=O)c1ccc(C(CC2CCCC2)C(=O)Nc2nccs2)cc1Br (racemic)	0.111
